The test system of series [1] is Hepatitis C virus. Description: Inhibition of HCV 1b NS5Bdelta21 polymerase assessed as [3H]UTP incorporated into the biotinylated primer after 90 mins by scintillation counting. It is filed as functional, Hepatitis C virus subtype 1b.
Series [2] can be described thus: Cytotoxicity against human HuH7 cells. It is filed as cell-based, Huh-7. The note with it: read-out: TC50 (the source's name).
In series [3] the test system is Hepatitis C virus. Description: Antiviral activity against HCV1b in human Huh7 cells assessed as reduction of viral RNA replication after 72 hrs by luciferase reporter assay. The conditions noted are these: genotype 1b, Huh-7, 72 h. Type of series: functional, organism-based, Hepacivirus hominis. Background: In a reporter assay the amount or activity of a reporter protein is the signal.

A short description of series [4]: Inhibition of calf thymus DNA-directed RNA polymerase 2 assessed as [33P]UTP incorporated into the RNA after 120 mins by scintillation counting. More on the design: species or system Bos taurus.
Series [5] can be described thus: Permeability across human Caco-2 cells. It is filed as ADME, cell-based. The note with it: read-out: permeability. For orientation: Passage across Caco-2 layers is used to estimate intestinal permeability.
Series [6] can be described thus: Half life in rat liver microsomes at 10 uM. Type of series: ADME, Microsome. The gist of the method: (§1)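 Half-life was measured with compound at 10 µM in human or rat liver microsomes.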
Another series concerns the target Cytochrome P450 2C9 (Homo sapiens, UniProt P11712). Description: Inhibition of CYP2C9. It is filed as ADME.
The next series has as its target Cytochrome P450 2C19 (Homo sapiens, UniProt P33261). Description: Inhibition of CYP2C19. Type of series: ADME.
Series [7] in a line: (§2) Half life in human liver microsomes at 10 uM. It is filed as ADME, Microsome. The conditions noted are these: liver microsomes. The method, boiled down: as §1
(Microsomes from liver hold many membrane-bound enzymes, among them those of drug oxidation.)

A short description of series [8]: Solubility in phosphate buffer at pH 7.2 after 24 hrs by shake flask method. It is filed as physicochemical.
The target in the next series is Cytochrome P450 3A4 (Homo sapiens, UniProt P08684). Description: Inhibition of CYP3A4. It is filed as ADME.
A further series concerns Liver microsomes. The description is as §2. It is filed as ADME, Microsome. The note with it: microsomes, 10 µM. The gist of the method: as §1
A short description of series [9]: AUC in Sprague-Dawley rat plasma at 5 mg/kg, po. Details: dose 5 mg/kg, route oral. Type of series: ADME, organism-based. The gist of the method:
(§3)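 Male Sprague-Dawley rats, fasted overnight, given 5 mg/kg by oral gavage in 0.5% methocel/0.3% Tween-80. Plasma was pooled from three animals at each time point over 0–8 h. Compound was quantified after liquid–liquid extraction by HPLC with UV detection.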

The nature of series [10]: Cmax in Sprague-Dawley rat plasma at 5 mg/kg, po. Type of series: ADME, organism-based. Details: dose 5 mg/kg, route oral. The gist of the method: as §3
The nature of series [11]: Mean residence time in Sprague-Dawley rat plasma at 5 mg/kg, po. It is filed as ADME, organism-based. More on the design: dose 5 mg/kg, route oral. The method, boiled down:
as §3

The species named for another series is Homo sapiens. Description: Protein binding in human plasma by equilibrium dialysis method. The note with it: read-out: PPB (converted).
A short description of series [12]: Tmax in Sprague-Dawley rat plasma at 5 mg/kg, po. Type of series: ADME, organism-based. Details: dose 5 mg/kg, route oral. The method, boiled down: as §3

pEC50, pIC50: −log10 of the molar value. ≈ marks a conversion by molar mass, not a printed value.

Cytochrome P450 2C9, sequence (P11712 whole entry): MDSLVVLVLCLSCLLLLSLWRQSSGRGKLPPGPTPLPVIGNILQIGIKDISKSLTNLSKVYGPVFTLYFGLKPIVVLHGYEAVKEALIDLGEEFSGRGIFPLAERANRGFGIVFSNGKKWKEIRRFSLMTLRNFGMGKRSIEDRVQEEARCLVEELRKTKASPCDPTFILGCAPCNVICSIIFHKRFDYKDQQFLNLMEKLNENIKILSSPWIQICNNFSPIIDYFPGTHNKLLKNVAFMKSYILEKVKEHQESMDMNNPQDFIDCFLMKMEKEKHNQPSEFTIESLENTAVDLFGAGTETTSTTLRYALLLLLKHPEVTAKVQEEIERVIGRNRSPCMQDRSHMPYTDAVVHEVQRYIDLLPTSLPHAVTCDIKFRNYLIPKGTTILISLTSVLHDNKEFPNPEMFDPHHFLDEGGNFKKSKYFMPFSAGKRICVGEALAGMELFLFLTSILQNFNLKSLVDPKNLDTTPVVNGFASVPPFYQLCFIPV
Cytochrome P450 2C19, sequence (P33261 whole entry): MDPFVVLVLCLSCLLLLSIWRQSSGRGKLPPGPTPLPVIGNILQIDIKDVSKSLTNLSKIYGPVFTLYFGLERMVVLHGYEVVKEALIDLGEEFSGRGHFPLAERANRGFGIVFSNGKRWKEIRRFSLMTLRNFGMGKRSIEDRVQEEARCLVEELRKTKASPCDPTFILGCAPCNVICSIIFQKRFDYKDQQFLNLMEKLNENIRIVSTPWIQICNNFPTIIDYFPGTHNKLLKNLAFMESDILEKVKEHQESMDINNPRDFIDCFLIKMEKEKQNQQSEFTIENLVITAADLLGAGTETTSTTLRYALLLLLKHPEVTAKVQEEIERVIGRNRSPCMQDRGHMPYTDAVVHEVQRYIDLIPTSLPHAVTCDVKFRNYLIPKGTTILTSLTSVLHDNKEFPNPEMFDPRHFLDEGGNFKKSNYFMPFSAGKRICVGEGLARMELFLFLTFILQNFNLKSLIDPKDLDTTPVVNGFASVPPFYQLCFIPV
Cytochrome P450 3A4, sequence (P08684 whole entry): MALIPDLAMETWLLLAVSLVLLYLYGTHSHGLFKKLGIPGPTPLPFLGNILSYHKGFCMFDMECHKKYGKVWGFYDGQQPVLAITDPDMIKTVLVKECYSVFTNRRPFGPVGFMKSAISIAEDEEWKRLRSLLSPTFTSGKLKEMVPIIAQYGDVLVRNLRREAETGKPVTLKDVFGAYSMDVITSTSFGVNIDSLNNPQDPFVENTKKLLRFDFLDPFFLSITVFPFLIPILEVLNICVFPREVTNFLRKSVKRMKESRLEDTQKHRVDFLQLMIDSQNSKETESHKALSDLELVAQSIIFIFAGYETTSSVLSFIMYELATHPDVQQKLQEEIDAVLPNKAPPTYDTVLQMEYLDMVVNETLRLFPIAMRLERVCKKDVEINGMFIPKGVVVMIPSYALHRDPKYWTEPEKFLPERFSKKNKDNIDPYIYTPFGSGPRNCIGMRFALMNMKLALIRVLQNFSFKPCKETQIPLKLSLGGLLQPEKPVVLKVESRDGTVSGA

Usually pIC50 stands for −log10 of the IC50, conventionally taken in molar units. For the compound `O=C(N[C@@H](Cc1c[nH]c2ccc(O)cc12)C(=O)O)c1ccc2c(c1)nc(-c1ccoc1)n2C1CCCCC1`, the pIC50 in the series on Hepatitis C virus [1] is 7.52.

Turning to `O=C(N[C@@H](Cc1c[nH]c2ccc(O)cc12)C(=O)O)c1ccc2c(c1)nc(-c1cccs1)n2C1CCCCC1`, the negative logarithm of the IC50 (pIC50) in the series with Hepatitis C virus [1] was 7.10.

In general, pEC50 refers to −log10 of the EC50, conventionally taken in molar units. Turning to `O=C(O)/C=C/c1ccc(NC(=O)C2(NC(=O)c3ccc4c(c3)nc(-c3cccs3)n4C3CCCCC3)CCC2)cc1`, in [2], the CC50 was above 10000 nM. Besides, in the series with Hepatitis C virus [3], the pEC50 was 5.92. The pIC50 in [4] was below 3.60; in the series with Hepatitis C virus [1] it was 6.96.

Consider `O=C(N[C@@H](Cc1c[nH]c2ccc(O)cc12)c1cscn1)c1ccc2c(c1)nc(-c1ccco1)n2C1CCCCC1`, for which, in series [2], the CC50 was above 10000 nM. Also, the pEC50 with Hepatitis C virus [3] was 5.47. Also, in the series with Hepatitis C virus [1], the pIC50 is 6.57.

Consider `O=C(O)/C=C/c1ccc(NC(=O)C2(NC(=O)c3ccc4c(c3)nc(-c3ccoc3)n4C3CCCCC3)CCC2)cc1`, for which, in series [2], the CC50 was above 10000 nM. Further, the pEC50 with Hepatitis C virus [3] is 5.96. Moreover, the pIC50 in series [4] was below 3.60; with Hepatitis C virus [1] it was 7.30.

A word on the half-life: it is the time needed for the level to fall by half in the phase considered. A lower half-life goes with fast loss. Usually thermodynamic solubility stands for solubility found after equilibrating the solid with the medium. With `O=C(O)/C=C/c1ccc(NC(=O)C2(NC(=O)c3ccc4c(c3)nc(-c3ccoc3)n4C3CCCCC3)CCCC2)cc1`, the Papp in series [5] is 3.9 ×10⁻⁶ cm/s. The half-life at 10 µM in [6] came out at 54 min; in [7], 77 min. In addition, the CC50 in series [2] is above 10000 nM. Moreover, the negative-log EC50 (pEC50) in the series with Hepatitis C virus [3] is 6.06. The pIC50 was 4.94 on Cytochrome P450 2C9, 5.11 against Cytochrome P450 2C19 and below 3.60 in series [4]. In addition, the thermodynamic solubility at 24 h in [8] was found to be 125 µg/mL (≈ 221 µM).

For the compound `O=C(O)/C=C/c1ccc(NC(=O)C2(NC(=O)c3ccc4c(c3)nc(-c3ccccn3)n4C3CCCCC3)CCC2)cc1`, the CC50 in series [2] was above 10000 nM. Besides, the pEC50 in the series on Hepatitis C virus [3] was 6.15. Also, the figures for the negative-log IC50 (pIC50) (in series [4]; in the series with Hepatitis C virus [1]) were below 3.60 and 7.00, respectively.

Regarding `O=C(N[C@@H](Cc1c[nH]c2ccc(O)cc12)c1cscn1)c1ccc2c(c1)nc(-c1cccs1)n2C1CCCCC1`, the CC50 in series [2] is above 10000 nM. For the same compound, the pEC50 in the series with Hepatitis C virus [3] is 5.55. For the same compound, the pIC50 in the series on Hepatitis C virus [1] was 6.35.

As to `O=C(N[C@@H](Cc1c[nH]c2ccc(O)cc12)C(=O)O)c1ccc2c(c1)nc(-c1ccsc1)n2C1CCCCC1`, in the series on Hepatitis C virus [1], the pIC50 was 6.80.

In the case of `O=C(N[C@@H](Cc1c[nH]c2ccc(O)cc12)c1cscn1)c1ccc2c(c1)nc(-c1ccccc1)n2C1CCCCC1`, the CC50 in [2] was above 10000 nM. Besides, in the series with Hepatitis C virus [3], the pEC50 was 5.62. The pIC50 with Hepatitis C virus [1] was 5.94.

With `Cn1cccc1-c1nc2cc(C(=O)N[C@@H](Cc3c[nH]c4ccc(O)cc34)C(=O)O)ccc2n1C1CCCCC1`, the pIC50 in the series with Hepatitis C virus [1] is 7.22.

On to `O=C(O)/C=C/c1ccc(NC(=O)C2(NC(=O)c3ccc4c(c3)nc(-c3ccccc3)n4C3CCCCC3)CCC2)cc1`, for which the CC50 in [2] is above 10000 nM. Moreover, the pEC50 in the series on Hepatitis C virus [3] was 5.92. The pIC50 is below 3.60 in [4] and 6.70 with Hepatitis C virus [1].

For the compound `O=C(N[C@@H](Cc1c[nH]c2ccc(O)cc12)c1cscn1)c1ccc2c(c1)nc(-c1ccccn1)n2C1CCCCC1`, the CC50 in series [2] was above 10000 nM. Moreover, in the series on Hepatitis C virus [3], the negative logarithm of the EC50 (pEC50) was 5.72. In addition, the pIC50 in the series on Hepatitis C virus [1] is 6.16.

On to `O=C(N[C@@H](Cc1c[nH]c2ccc(O)cc12)C(=O)O)c1ccc2c(c1)nc(-c1ccccn1)n2C1CCCCC1`, for which, in the series on Hepatitis C virus [1], the pIC50 was 6.85.

On to `O=C(N[C@@H](Cc1c[nH]c2ccc(O)cc12)c1cscn1)c1ccc2c(c1)nc(-c1ccoc1)n2C1CCCCC1`, for which the CC50 in series [2] is above 10000 nM. Moreover, the pIC50 at Cytochrome P450 3A4 was 6.36; with Hepatitis C virus [1], 6.66. In addition, the pEC50 in the series with Hepatitis C virus [3] is 5.44. In addition, the t1/2 with Liver microsomes stood at 26 min. The compound further came in with a thermodynamic solubility at 24 h in [8] below 0.1 µg/mL.

For the compound `Cn1cccc1-c1nc2cc(C(=O)NC3(C(=O)Nc4ccc(/C=C/C(=O)O)cc4)CCC3)ccc2n1C1CCCCC1`, in series [2], the CC50 is above 10000 nM. In addition, the pEC50 with Hepatitis C virus [3] is 6.15. Besides, the values for the negative-log IC50 (pIC50) (in series [4]; in the series on Hepatitis C virus [1]) were below 3.60 and 7.05, respectively.

As to `O=C(N[C@@H](Cc1c[nH]c2ccc(O)cc12)C(=O)O)c1ccc2c(c1)nc(-c1ccccc1)n2C1CCCCC1`, the pIC50 with Hepatitis C virus [1] is 6.64.

In the case of `O=C(N[C@@H](Cc1c[nH]c2ccc(O)cc12)c1cscn1)c1ccc2c(c1)nc(-c1ccsc1)n2C1CCCCC1`, the CC50 in series [2] was above 10000 nM. Besides, in the series on Hepatitis C virus [3], the pEC50 is 5.54. In the series on Hepatitis C virus [1], the pIC50 is 6.28.

Take `O=C(O)/C=C/c1ccc(NC(=O)C2(NC(=O)c3ccc4c(c3)nc(-c3ccco3)n4C3CCCCC3)CCC2)cc1`: the CC50 in [2] was above 10000 nM. Also, the pEC50 with Hepatitis C virus [3] is 5.92. Moreover, the pIC50 in series [4] is below 3.60; in the series with Hepatitis C virus [1], 6.96.

One may read the AUC as concentration integrated over time. Lower therefore signals low exposure. As usually defined, the Cmax is the peak of the concentration-time curve. Usually MRT stands for a mean duration of stay, worked out from the concentration-time curve. The term Tmax denotes the time at which the peak concentration occurs. For `O=C(O)/C=C/c1ccc(NC(=O)C2(NC(=O)c3ccc4c(c3)nc(-c3ccccn3)n4C3CCCCC3)CCCC2)cc1`, the AUC in [9] was 0.51 µM·h. In addition, in series [5], the Papp was found to be 9.5 ×10⁻⁶ cm/s. Moreover, the half-life at 10 µM in series [6] was found to be 17 min; in series [7], 67 min. In series [2], the CC50 was above 10000 nM. In addition, in series [10], the concentration peaked (Cmax) at 580 nM. Moreover, in the series on Hepatitis C virus [3], the pEC50 was 6.24. For the same compound, the pIC50 is 5.40 against Cytochrome P450 2C9, 5.13 at Cytochrome P450 2C19 and below 3.60 in series [4]. The MRT in series [11] was determined as 44.4 min. In addition, in the series listed under Homo sapiens, the fraction unbound is 0.124. Further, the solubility (thermodynamic) at 24 h in series [8] was 100 µg/mL (≈ 173 µM). Besides, in [12], the Tmax was 30 min.

As for `O=C(O)/C=C/c1ccc(NC(=O)C2(NC(=O)c3ccc4c(c3)nc(-c3ccsc3)n4C3CCCCC3)CCC2)cc1`, the CC50 in series [2] is above 10000 nM. For the same compound, in the series with Hepatitis C virus [3], the pEC50 was 5.82. The negative logarithm of the IC50 (pIC50) in series [4] was below 3.60; with Hepatitis C virus [1], 6.92.

Turning to `O=C(N[C@@H](Cc1c[nH]c2ccc(O)cc12)C(=O)O)c1ccc2c(c1)nc(-c1ccco1)n2C1CCCCC1`, the pIC50 with Hepatitis C virus [1] was 7.10.

As for `Cn1cccc1-c1nc2cc(C(=O)N[C@@H](Cc3c[nH]c4ccc(O)cc34)c3cscn3)ccc2n1C1CCCCC1`, the CC50 in series [2] is above 10000 nM. In addition, the pEC50 with Hepatitis C virus [3] was 5.57. Moreover, the pIC50 with Hepatitis C virus [1] is 6.14.

Values taken from ChEMBL document CHEMBL1155433, “Benzimidazole Thumb Pocket I finger-loop inhibitors of HCV NS5B polymerase: improved drug-like properties through C-2 SAR in three sub-series” (Bioorg Med Chem Lett, 2010).
